Screening results as filed in PubChem.
The list is not random: actives were taken first. Their share in the collection is about 2.1%.
SR-BI DiI-HDL act – activators of SR-BI mediated DiI-HDL uptake, primary screen, ldlA[mSR-BI] CHO cells, DiI fluorescence; AID 504775, 2011; activation, % at 12.5 µM; actives 0.096% (n = 320,000); 3 h; 100 = double the neutral-control signal;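 active means mean replicate activation of at least 60% and every replicate at or above 60%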
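Test system: SR-BI-overexpressing, LDLR-lacking CHO cells. Measured by: DiI fluorescence, bottom read. Medium: Ham's F12 with 0.5% BSA, HEPES 25 mM, pH 7.4. Timing: 3 h uptake period with compound, 37 °C.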
PKA-R1A act – activators of PKA-R1A holoenzyme, primary screen, biochemical, fluorescence polarization, Cy5-IP20, bovine R1A, mouse PKAc; activation, % at 11.4 µM; actives 0.083% (n = 340,000); PKA-R1A dissociation; scaled: DMSO 0%, 113 µM cGMP 100%; AID 504707, 2011;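 active means percent activation above the mean of all tested compounds plus 3 SD, cut at about 19% in these data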;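 further: higher means more PKAc released from R1A so a rise in polarization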
SR-BI HDL uptake – inhibitors of SR-BI mediated HDL lipid uptake, primary screen, ldlA[mSR-BI] cells, fluorescence, single point. ldlA[mSR-BI] CHO cells, DiI-HDL uptake fluorescence, 3 h. actives 0.96% (n = 320,000). inhibition, % at 12.5 µM. AID 488896, 2010. Scavenger receptor class B member 1 (Mus musculus), Q61009;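 active means mean replicate inhibition of at least 70% and a set share of replicates each scoring 70 or more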
PKA-R2B activ – activators of PKA-R2B holoenzyme, primary screen, biochemical, fluorescence polarization, Cy5-IP20, human; actives 0.079% (n = 340,000); PKA-R2B holoenzyme dissociation; R2B truncated from residue 108, S112A mutant; 0% DMSO only, 100% 113 µM cGMP; cAMP-dependent protein kinase catalytic subunit beta (Homo sapiens) + cAMP-dependent …; activation, % at 11.4 µM; AID 504700, 2011;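 active means activation above a cutoff set at the mean over all compounds plus 3 SD, cut at about 18% in these data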;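 further: higher means more holoenzyme dissociation and a rise in polarization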
dFosB act – activators of delta FosB homodimer, primary screen, biochemical, fluorescence polarization, TAMRA-CDK5 oligo, single point | Protein FosB (Mus musculus), P13346 | purified delta FosB; percent of positive-control signal above neutral wells | activation, % at 25 µM | actives 0.99% (n = 340,000) | AID 493131, 2011;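 active means mean activation above about 17%, with every replicate also reaching it, limit read from the data, passing the limit was not always enough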
CDK5 p35 inh – inhibitors of human CDK5/p35 kinase, primary screen, biochemical, single concentration; Cyclin-dependent kinase 5 (Homo sapiens) + Cyclin-dependent kinase 5 activator 1 (Homo …; Recombinant CDK5/p35, ADP-Glo luminescence, 60 min; inhibition, % at 10 µM; actives 0.01% (n = 330,000); AID 488839, 2010;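 active means highest replicate inhibition of at least 50% and at least 75% of replicates reaching 50%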
Target sequence (Q00535 whole entry, looked up): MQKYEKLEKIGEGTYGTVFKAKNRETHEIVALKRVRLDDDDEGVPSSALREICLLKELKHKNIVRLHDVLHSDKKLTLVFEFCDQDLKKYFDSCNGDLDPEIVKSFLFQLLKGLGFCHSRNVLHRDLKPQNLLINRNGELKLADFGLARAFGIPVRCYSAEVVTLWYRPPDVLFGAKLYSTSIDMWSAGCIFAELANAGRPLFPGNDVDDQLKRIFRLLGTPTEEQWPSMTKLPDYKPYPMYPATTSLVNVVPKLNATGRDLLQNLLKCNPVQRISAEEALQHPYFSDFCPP
Target sequence (Q15078 whole entry, looked up): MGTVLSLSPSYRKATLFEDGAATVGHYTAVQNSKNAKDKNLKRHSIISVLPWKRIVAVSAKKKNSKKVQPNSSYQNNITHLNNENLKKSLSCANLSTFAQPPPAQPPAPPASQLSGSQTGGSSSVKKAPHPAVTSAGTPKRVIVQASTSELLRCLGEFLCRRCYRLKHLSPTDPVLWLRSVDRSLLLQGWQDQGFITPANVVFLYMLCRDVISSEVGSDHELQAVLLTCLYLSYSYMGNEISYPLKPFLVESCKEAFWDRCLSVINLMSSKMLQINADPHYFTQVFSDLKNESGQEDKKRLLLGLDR
Large screens that a line does not name were inactive.

CCC(=O)N1CCN(c2ccc(NC(=O)c3cc4ccccc4o3)cc2Cl)CC1	SR-BI HDL uptake 79
CCCCN(CC)CCCNC(=O)c1cc2c(-c3ccc(OC)c(OC)c3)nn(C)c2s1	dFosB act 37
O=C(NNC(=O)c1ccc2ccccc2c1O)NC1CCCCC1	SR-BI HDL uptake 90 (no result: SR-BI DiI-HDL act)
CC(=O)c1cccc(N=Nc2c(-c3ccccc3)[nH]n(-c3ccccc3)c2=O)c1	SR-BI HDL uptake 100.1
C=CCOC(=O)C1=C(C)NC(SCC)=C(C#N)C1c1ccc(Cl)cc1 (stereo not drawn)	SR-BI HDL uptake 83
Cc1ccc(S(=O)(=O)N2CCC(C(=O)Nc3ccc(N4CCOCC4)cc3)CC2)cc1C	none
Cc1ccc(C)c(N2CCN(C(=O)Cc3ccc(NC4=NC5CS(=O)(=O)CC5S4)cc3)CC2)c1 (stereo not drawn)	none
CCN(CC)C(=O)C1=C(C)N(Cc2ccc(OC)cc2)C(=O)C(CC(=O)NCCc2ccccn2)C1 (stereo not drawn)	none (no result: SR-BI DiI-HDL act, SR-BI HDL uptake, dFosB act, CDK5 p35 inh)
CC(C)(C)N=Cc1c(O)ccc2oc3c(c12)CCCC3	none
O=C(O)c1ccc(CN2C(=O)c3ccc(Oc4ccc([N+](=O)[O-])cc4)cc3C2=O)cc1	none
CC(C)(C)NC(=O)CN(C(=O)c1snc(C(=O)NC2CCCCC2)c1N)c1ccc(F)cc1	none (no result: SR-BI DiI-HDL act, SR-BI HDL uptake)
O=S(=O)(c1ccccc1)N1CCN(c2cc(-c3ccccc3)nc3ncnn23)CC1	none
O=c1c2c([N+](=O)[O-])cc([N+](=O)[O-])cc2sn1-c1ccc(Br)cc1	SR-BI HDL uptake 79
O=C(NN=C(Cc1ccccc1)Cc1ccccc1)c1ccccc1O	SR-BI DiI-HDL act 299 (no result: PKA-R1A act, PKA-R2B activ)
CCOc1cc(C(=O)OCc2cc(=O)n3c(C)csc3n2)ccc1OC	SR-BI HDL uptake 78
O=C(Nc1cccc2ccccc12)c1ccccc1	none
Cc1ccc(C(=O)NNC(=O)c2ccc3ccccc3c2O)cc1	SR-BI HDL uptake 111
CCOC(=O)c1cc(-c2ccccc2)n(CCC(=O)O)c1C	none
COc1ccc(OC)c2[nH]c(=O)c(CCNC(=O)c3ccc(S(=O)(=O)N4CCCC4)cc3)cc12	none
CCc1cc2cc(C)c(C)cc2nc1SCC(=O)NNC(=O)c1ccco1	SR-BI HDL uptake 75.0
CN1/C(=C\C(=O)COC(=O)Cn2nnc(-c3ccccc3)n2)C(C)(C)c2ccccc21	dFosB act 52
CCN=C1S/C(=C\c2ccc(OCC)c(OC)c2)C(=O)N1CC	none
CN1/C(=C\C(=O)c2cccnc2)Sc2ccccc21	none
CCCCC/C=C/C1=CC(=O)C[C@H](c2ccc(OC)c(OC)c2)C1	none
